INS-1E ATP HTS: rescue of cytokine-induced death in INS-1E beta cells; INS-1E cytokine-induced death, ATP luminescence, 48 h; normalised: neutral wells 0, positive control 100; hit rate 0.1% among 20,000; protection from cytokine-induced ATP loss, % at 10 µM;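 active = mean replicate protection from cytokine-induced ATP loss at least 50% and at least 75% of replicates each reaching 50%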
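Assay system – rat INS-1E insulinoma cell line · Quantity – 8000 cells per well · Buffer or medium – RPMI without phenol red, 5% FBS · Schedule – 48 h co-treatment, 10 min post-lysis read · Technique – luminescent ATP assay (CellTiter-Glo)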
A1 apoptosis 2: A1 inhibition read as caspase activation; MEF A1-2A-BIM cells, caspase-Glo luminescence, 3 h; percent of clofoctol response, DMSO zero; caspase activation, % (concentration not given with the values); 24,000 tested, under 10 active; AID 2465; in the data active = caspase activation above about 5.9%
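system = A1-2A-BIM-expressing MEF cells | quantity = 2500 MEF cells/well | dosing = 50 nL compound per well, pinned | schedule = overnight cell settling, then 3 h compound exposure, 37 °C | signal = luminescence from DEVD-luciferin Caspase-Glo reagent, 1:1 in 50 mM HEPES, 1 h RT | read-out = Caspase-3/7 activation, seen as rise in luminescence signal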
T cruzi intra: blocks T. cruzi growth inside host cells; intracellular Trypanosoma cruzi in host cells, plate reader; activity score (inhibition), % at 5.01 µM; hit rate 4.9% among 22,000; AID 651903; in the data active = activity score above about 55%;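 also: parasites and compound incubated about four days before reading; 0% = median of neutral control wells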
An asterisk follows results filed as active; nt = not tested or not shown. This excerpt belongs to a sample that is enriched for hits.

SMILES | INS-1E ATP HTS | A1 apoptosis 2 | T cruzi intra
C[C@H](CO)N1C[C@H](C)[C@H](CN(C)C)Oc2ncc(-c3cc4ccccc4o3)cc2C1=O | nt | 0 | 85*
O=C(O)CCCCCC(=O)N/N=C/c1ccccn1 | 0 | 0 | -12
C[C@@H]1CCCCO[C@@H](CN(C)C(=O)Nc2ccc(C(F)(F)F)cc2)[C@@H](C)CN([C@H](C)CO)C(=O)c2cc(NC(=O)c3ccccc3)ccc2O1 | -10 | 0 | 59*
C[C@@H]1CN([C@H](C)CO)C(=O)c2cccc(NC(=O)Nc3ccc(C(F)(F)F)cc3)c2O[C@@H]1CN(C)C(=O)Nc1ccc(C(F)(F)F)cc1 | -112 | 0 | 75*
C[C@H](CO)N1C[C@H](C)[C@H](CN(C)C(=O)Nc2ccc(F)cc2)Oc2ccc(NS(=O)(=O)c3ccc(F)cc3)cc2C1=O | nt | 1 | 3
C[C@H](CO)N1C[C@H](C)[C@H](CN(C)C(=O)Nc2ccc3c(c2)OCO3)Oc2c(NC(=O)C3CC3)cccc2C1=O | 2 | -1 | -6
C[C@H]1CN([C@@H](C)CO)C(=O)Cc2cc(NC(=O)Nc3ccc(C(F)(F)F)cc3)ccc2O[C@@H]1CN(C)CC1CC1 | 4 | 1 | -30
COc1cccc(S(=O)(=O)N(C)C[C@@H]2Oc3ncc(C#Cc4ccc(OC)c(OC)c4)cc3C(=O)N([C@H](C)CO)C[C@@H]2C)c1 | -10 | -1 | 35
C[C@H](CO)N1C[C@H](C)[C@H](CN(C)CC2CCCCC2)Oc2c(NC(=O)c3nc4ccccc4s3)cccc2C1=O | -31 | -1 | 66*
CC(C)NC(=O)Nc1cccc2c1O[C@H](CN(C)Cc1ccc(C(=O)Nc3ccccc3N)cc1)[C@H](C)CN([C@@H](C)CO)C2=O | 28 | -1 | 52
COc1ccc(CN(C)C[C@H]2Oc3ccc(NS(=O)(=O)c4ccc(C)cc4)cc3CC(=O)N([C@@H](C)CO)C[C@@H]2C)cc1 | 1 | 1 | 56*
C[C@H](CO)N1C[C@H](C)[C@H](CN(C)S(=O)(=O)c2ccccc2)Oc2ncc(/C=C/c3ccccc3)cc2C1=O | nt | 0 | 51
C[C@H](CO)N1C[C@H](C)[C@H](CN(C)Cc2ccncc2)OCc2cn(nn2)CCCC1=O | 7 | 0 | -20
COc1ccc(NC(=O)Nc2ccc3c(c2)CC(=O)N([C@@H](C)CO)C[C@H](C)[C@H](CN(C)Cc2ccc(C(=O)Nc4ccccc4N)cc2)O3)cc1 | 4 | -1 | 45
C[C@@H]1CN([C@H](C)CO)C(=O)c2cccc(NS(=O)(=O)c3ccc(F)cc3)c2O[C@@H]1CN(C)S(=O)(=O)c1ccc(F)cc1 | 2 | -1 | 16
C[C@@H]1CN([C@H](C)CO)C(=O)c2cccc(NC(=O)Nc3ccc(F)cc3)c2O[C@H]1CN(C)Cc1ccc(Cl)c(Cl)c1 | -8 | nt | 35
COc1ccc(CN(C)C[C@H]2OCCCC[C@@H](C)Oc3ccc(NC(=O)CCC(F)(F)F)cc3C(=O)N([C@H](C)CO)C[C@@H]2C)cc1 | -3 | 1 | -8
C[C@@H]1CN([C@@H](C)CO)C(=O)Cc2cc(NC(=O)Nc3cccc4ccccc34)ccc2O[C@@H]1CN(C)Cc1ccc(Cl)c(Cl)c1 | -62 | nt | 65*
COC(=O)CCCCCCC(=O)N/N=C/c1cc(Br)cc(OC)c1O | 32 | 0 | 26
C[C@H](CO)N1C[C@H](C)[C@H](CN(C)Cc2ccc(C(=O)Nc3ccccc3N)cc2)Oc2c(NC(=O)Nc3ccc(C(F)(F)F)cc3)cccc2C1=O | -18 | nt | 61*
COC(=O)CCCCCCC(=O)N/N=C/c1cc(Br)cc(Br)c1O | 14 | 1 | 62*
C[C@@H]1CN([C@H](C)CO)C(=O)c2cccc(NC(=O)c3cnccn3)c2O[C@@H]1CN(C)S(=O)(=O)c1cccs1 | -4 | nt | 6
C[C@@H]1CN([C@H](C)CO)C(=O)Cc2cc(NS(=O)(=O)c3ccccc3)ccc2O[C@@H]1CN(C)Cc1ccc(Cl)c(Cl)c1 | -65 | -1 | 65*
COc1ccc(S(=O)(=O)Nc2ccc3c(c2)CC(=O)N([C@H](C)CO)C[C@H](C)[C@H](CN(C)Cc2ccc(Cl)c(Cl)c2)O3)cc1 | 0 | nt | 40
Cc1ccc(S(=O)(=O)N(C)C[C@@H]2Oc3ccc(NC(=O)Nc4ccc(C(F)(F)F)cc4)cc3CC(=O)N([C@@H](C)CO)C[C@H]2C)cc1 | nt | -1 | nt
SMILES | INS-1E ATP HTS | A1 apoptosis 2 | T cruzi intra
C[C@@H]1CN([C@H](C)CO)C(=O)Cc2cc(NS(=O)(=O)c3ccc(Cl)cc3)ccc2O[C@@H]1CN(C)Cc1ccc(Oc2ccccc2)cc1 | -27 | nt | 61*
C[C@H]1CN([C@@H](C)CO)C(=O)Cc2cc(NS(C)(=O)=O)ccc2O[C@@H]1CN(C)Cc1ccc(Cl)c(Cl)c1 | 3 | 1 | 64*
Cc1noc(C)c1S(=O)(=O)N(C)C[C@H]1Oc2c(NC(=O)C3CC3)cccc2C(=O)N([C@@H](C)CO)C[C@H]1C | 6 | 1 | -43
Cc1noc(C)c1S(=O)(=O)Nc1ccc2c(c1)C(=O)N([C@H](C)CO)C[C@H](C)[C@H](CN(C)Cc1ccc(C(F)(F)F)cc1)O2 | -12 | nt | 63*
C[C@H]1CN([C@@H](C)CO)C(=O)Cc2cc(NC(=O)Nc3cccc4ccccc34)ccc2O[C@@H]1CN(C)Cc1ccc(-c2ccccc2)cc1 | -7 | 0 | 58*
C[C@@H]1CN([C@H](C)CO)C(=O)c2cccc(NC(=O)c3nc4ccccc4s3)c2O[C@H]1CN(C)S(=O)(=O)c1ccccc1 | -11 | nt | 28
C[C@H]1CN([C@@H](C)CO)C(=O)Cc2cc(NS(=O)(=O)c3ccc(Cl)cc3)ccc2O[C@H]1CN(C)S(=O)(=O)c1ccccc1 | 7 | nt | -2
C[C@@H]1CN([C@@H](C)CO)C(=O)CCCn2cc(nn2)CO[C@H]1CN(C)Cc1ccc(Oc2ccccc2)cc1 | -2 | 0 | 68*
C[C@@H]1CCCCO[C@@H](CN(C)Cc2ccccc2)[C@@H](C)CN([C@@H](C)CO)C(=O)c2cc(NC(=O)Nc3ccc(C(F)(F)F)cc3)ccc2O1 | nt | 1 | nt
C[C@H](CO)N1C[C@H](C)[C@@H](CN(C)Cc2ccc(Cl)c(Cl)c2)Oc2ccc(NS(=O)(=O)c3ccc(Cl)cc3)cc2CC1=O | nt | 0 | nt
Cc1cc(C(=O)Nc2cccc3c2O[C@H](CN(C)Cc2ccc(C(=O)Nc4ccccc4N)cc2)[C@H](C)CN([C@H](C)CO)C3=O)n(C)n1 | 0 | -1 | 63*
C[C@H]1CN([C@@H](C)CO)C(=O)c2cccc(NC(=O)c3ccncc3)c2O[C@H]1CN(C)Cc1ccc(C(=O)O)cc1 | 13 | 1 | -30
C[C@@H]1CN([C@@H](C)CO)C(=O)Cc2cc(NS(=O)(=O)c3ccc(Cl)cc3)ccc2O[C@H]1CN(C)Cc1ccc(Cl)c(Cl)c1 | nt | -1 | nt

Source: PubChem BioAssay (Broad Institute)
